Measured values: ChEMBL document CHEMBL1152452, “Modifications incorporated in CpG motifs of oligodeoxynucleotides lead to antagonist activity of toll-like receptors 7 and 9” (2009)
The source made the active and inactive calls. No cut-off for these calls is given here.

Experiments:
[1] = target: T1, Toll-like receptor 9 (Mus musculus) (UniProt Q9EQU3); assay: Activation of mouse TLR9 expressed in HEK293 cells assessed as NF-kappaB level at 1 ug/mL after 18 hrs by reporter gene assay; format: cell-based
T1 sequence (whole entry): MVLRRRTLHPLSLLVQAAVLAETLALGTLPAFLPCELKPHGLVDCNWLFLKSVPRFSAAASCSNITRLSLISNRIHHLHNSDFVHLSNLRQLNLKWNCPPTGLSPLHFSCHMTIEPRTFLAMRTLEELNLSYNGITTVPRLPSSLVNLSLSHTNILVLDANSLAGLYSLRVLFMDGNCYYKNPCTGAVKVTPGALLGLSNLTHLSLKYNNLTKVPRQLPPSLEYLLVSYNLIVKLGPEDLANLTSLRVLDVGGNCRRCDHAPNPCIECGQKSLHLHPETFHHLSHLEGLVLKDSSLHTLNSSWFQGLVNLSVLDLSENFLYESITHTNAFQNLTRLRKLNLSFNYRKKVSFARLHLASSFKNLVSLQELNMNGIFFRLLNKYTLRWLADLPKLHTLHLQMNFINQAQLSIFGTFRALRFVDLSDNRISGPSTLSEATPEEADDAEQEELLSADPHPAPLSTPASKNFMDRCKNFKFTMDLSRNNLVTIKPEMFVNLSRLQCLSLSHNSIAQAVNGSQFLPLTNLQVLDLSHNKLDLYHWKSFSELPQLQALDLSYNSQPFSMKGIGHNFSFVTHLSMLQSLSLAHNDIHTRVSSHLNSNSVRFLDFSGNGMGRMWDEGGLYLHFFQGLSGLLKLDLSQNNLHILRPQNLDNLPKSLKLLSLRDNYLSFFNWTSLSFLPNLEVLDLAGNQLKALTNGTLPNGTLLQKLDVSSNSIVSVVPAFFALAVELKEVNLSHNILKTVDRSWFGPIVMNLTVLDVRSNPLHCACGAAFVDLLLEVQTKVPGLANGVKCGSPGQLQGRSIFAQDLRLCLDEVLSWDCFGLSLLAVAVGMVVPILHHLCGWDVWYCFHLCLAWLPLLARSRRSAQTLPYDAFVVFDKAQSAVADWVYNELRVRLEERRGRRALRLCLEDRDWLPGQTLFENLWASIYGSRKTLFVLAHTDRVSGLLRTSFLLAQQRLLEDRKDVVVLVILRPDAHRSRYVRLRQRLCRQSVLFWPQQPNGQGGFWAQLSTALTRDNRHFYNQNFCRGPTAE
Summary of the method: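 HEK293 cells stably expressing mouse TLR9 were transiently transfected with a SEAP reporter for 6 h, then stimulated with ODN at 0.1, 0.3 or 1 μg/mL for 18 h. Reporter expression is given as fold change in NF-κB activity over medium. Representative of two independent experiments.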

J774 = assay: Inhibition of 5'-CTATCTGACGTTCTCTGT-3'-activated NF-kappaB activity in mouse J774 cells at 2.5 ug/ml after 1 hr by EMSA; format: cell-based
Summary of the method: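 J774 murine macrophages were grown in DMEM with 10% FBS and antibiotics, plated at 5 × 10^6 cells/well, and co-incubated for 1 h with the agonist ODN (0.5 µg/mL) and test ODN (2.5 µg/mL). Nuclear extracts were prepared and NF-κB binding was analysed by EMSA on native polyacrylamide gels with autoradiography.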

Splenocyte [2] = assay: Immunostimulatory activity in C57BL/6 mouse splenocytes assessed as induction of IL12 secretion at 2 to 10 ug/ml after 24 hrs by sandwich ELISA; format: functional, cell-based
Summary of the method: (§1)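 C57BL/6 splenocytes (mice 5–8 weeks) at 5 × 10^6 cells/mL in RPMI complete medium. ODNs dissolved in PBS were added and the cells incubated at 37 °C for 24 h. Supernatant IL-12 or IL-6 was measured by sandwich ELISA. Runs were done two or three times, in duplicate per concentration.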

Splenocyte [3] = assay: Immunostimulatory activity in C57BL/6 mouse splenocytes assessed as induction of IL6 secretion at 2 to 10 ug/ml after 24 hrs by sandwich ELISA; format: functional, cell-based; summary of the method: as §1
Splenocyte [4] = assay: Inhibition of 5'-CTATCTGACGTTCTCTGT-3'-induced IL6 secretion in C57BL/6 mouse splenocytes at 4 ug/ml after 24 hrs by sandwich ELISA; format: functional, cell-based
Summary of the method: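 Splenocytes from 5–8-week C57BL/6 mice, 5 × 10^6 cells/mL in RPMI complete medium, were co-incubated with the TLR9 agonist ODN (1 µg/mL) plus test ODN at 1 or 4 µg/mL, or over a concentration series, at 37 °C for 24 h. Supernatant IL-12 or IL-6 was measured by sandwich ELISA. Runs were done in duplicate, with three independent experiments.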

Mus musculus [5] = assay: Immunostimulatory activity in C57BL/6 mouse assessed as induction of MIP-1alpha level in serum at 2 mg/kg, sc after 2 hrs by Luminex multiplex assay; format: functional, organism-based; parameters: dose 2 mg/kg
Summary of the method: (§2)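 Female C57BL/6 mice, 5–6 weeks old, n = 3, received a single 2 mg/kg subcutaneous ODN injection in the right flank. Blood was taken by retro-orbital bleeding 2 h later. Naive mice served as baseline. Representative of three experiments.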

Mus musculus [6] = assay: Immunostimulatory activity in C57BL/6 mouse assessed as induction of TNFalpha level in serum at 2 mg/kg, sc after 2 hrs by Luminex multiplex assay; format: functional, organism-based; parameters: dose 2 mg/kg; summary of the method: as §2
Mus musculus [7] = assay: Immunostimulatory activity in C57BL/6 mouse assessed as induction of KC level in serum at 2 mg/kg, sc after 2 hrs by Luminex multiplex assay; format: functional, organism-based; parameters: dose 2 mg/kg; summary of the method: as §2
Mus musculus [8] = assay: Immunostimulatory activity in C57BL/6 mouse assessed as induction of IL12 level in serum at 2 mg/kg, sc after 2 hrs by sandwich ELISA; format: functional, organism-based; parameters: dose 2 mg/kg; summary of the method: as §2
Mus musculus [9] = assay: Immunostimulatory activity in C57BL/6 mouse assessed as inhibition of 5'-CTATCTGACGTTCTCTGT-3'-induced IL10 production in serum at 2 mg/kg, sc administered 24 hrs prior to 5'-CTATCTGACGTTCTCTGT-3' challenge measured after 2 hrs by Luminex multiplex assay; format: functional, organism-based; parameters: dose 2 mg/kg
Summary of the method: (§3)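 C57BL/6 mice received 2 mg/kg ODN sc in one flank. After 24 h, the TLR9 agonist ODN was given at 0.5 mg/kg sc in the opposite flank. Blood was drawn 2 h later and serum cytokines/chemokines were quantified by Luminex multiplex assay. Percent inhibition was taken against the agonist alone. Representative of three experiments.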

Mus musculus [10] = assay: Immunostimulatory activity in C57BL/6 mouse assessed as inhibition of 5'-CTATCTGACGTTCTCTGT-3'-induced MCP1 production in serum at 2 mg/kg, sc administered 24 hrs prior to 5'-CTATCTGACGTTCTCTGT-3' challenge measured after 2 hrs by Luminex multiplex assay; format: functional, organism-based; parameters: dose 2 mg/kg; summary of the method: as §3
Mus musculus [11] = assay: Immunostimulatory activity in C57BL/6 mouse assessed as inhibition of 5'-CTATCTGACGTTCTCTGT-3'-induced IL12 production in serum at 2 mg/kg, sc administered 24 hrs prior to 5'-CTATCTGACGTTCTCTGT-3' challenge measured after 2 hrs by sandwich ELISA; format: functional; conditions: C57BL/6, sc, route subcutaneous
Summary of the method: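 C57BL/6 mice were pretreated sc in the right flank with 2, 5 or 10 mg/kg ODN. After 24 h, the TLR9 agonist ODN was given at 0.5 mg/kg sc in the left flank. Serum IL-12 was measured by ELISA 2 h later. Representative of two experiments.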

Question: How did the Activity [1] turn out when CO[C@@H]1[C@H](OP(=O)(S)OC[C@H]2O[C@@H](n3cnc4c(=O)[nH]c(N)nc43)C[C@@H]2OP(=O)(S)OC[C@H]2O[C@@H](n3cc(C)c(=O)[nH]c3=O)C[C@@H]2OP(=O)(S)OC[C@H]2O[C@@H](n3cc(C)c(=O)[nH]c3=O)C[C@@H]2OP(=O)(S)OC[C@H]2O[C@@H](n3ccc(N)nc3=O)C[C@@H]2OP(=O)(S)OC[C@H]2O[C@@H](n3cc(C)c(=O)[nH]c3=O)C[C@@H]2OP(=O)(S)OC[C@H]2O[C@@H](n3ccc(N)nc3=O)C[C@@H]2OP(=O)(S)OC[C@H]2O[C@@H](n3cc(C)c(=O)[nH]c3=O)C[C@@H]2OP(=O)(S)OC[C@H]2O[C@@H](n3cnc4c(=O)[nH]c(N)nc43)C[C@@H]2OP(=O)(S)OC[C@H]2O[C@@H](n3cc(C)c(=O)[nH]c3=O)C[C@@H]2O)[C@@H](COP(=O)(S)O[C@H]2C[C@H](n3cnc4c(N)ncnc43)O[C@@H]2COP(=O)(S)O[C@H]2C[C@H](n3cnc4c(=O)[nH]c(N)nc43)O[C@@H]2COP(=O)(S)O[C@H]2C[C@H](n3cc(C)c(=O)[nH]c3=O)O[C@@H]2COP(=O)(S)O[C@H]2C[C@H](n3ccc(N)nc3=O)O[C@@H]2COP(=O)(S)O[C@H]2C[C@H](n3cc(C)c(=O)[nH]c3=O)O[C@@H]2COP(=O)(S)O[C@H]2C[C@H](n3cnc4c(N)ncnc43)O[C@@H]2COP(=O)(S)O[C@H]2C[C@H](n3cc(C)c(=O)[nH]c3=O)O[C@@H]2COP(=O)(S)O[C@H]2C[C@H](n3ccc(N)nc3=O)O[C@@H]2CO)O[C@H]1n1ccc(N)nc1=O (some centres undefined) was run?
Answer: inactive

Question: What about the Activity (J774) of the same molecule?
Answer: Active

Question: What about the Activity (Splenocyte [2]) of the same molecule?
Answer: Active

Question: What about the Activity (Splenocyte [3]) of the same molecule?
Answer: Active

Question: What about the Activity (Splenocyte [4]) of the same molecule?
Answer: Active

Question: What about the Activity (Mus musculus [5]) of the same molecule?
Answer: inactive

Question: What about the Activity (Mus musculus [6]) of the same molecule?
Answer: inactive

Question: What about the Activity (Mus musculus [7]) of the same molecule?
Answer: inactive

Question: And the Activity (Mus musculus [8])?
Answer: inactive

Question: And the Activity (Mus musculus [9])?
Answer: Active

Question: And the Activity (Mus musculus [10])?
Answer: Active

Question: What about the inhibition in vivo at 2 mg/kg (Mus musculus [11]) of the same molecule?
Answer: 50%

Question: With CO[C@@H]1[C@H](OP(=O)(S)OC[C@H]2O[C@@H](n3cc(C)c(=O)[nH]c3=O)C[C@@H]2OP(=O)(S)OC[C@H]2O[C@@H](n3cc(C)c(=O)[nH]c3=O)C[C@@H]2OP(=O)(S)OC[C@H]2O[C@@H](n3ccc(N)nc3=O)C[C@@H]2OP(=O)(S)OC[C@H]2O[C@@H](n3cc(C)c(=O)[nH]c3=O)C[C@@H]2OP(=O)(S)OC[C@H]2O[C@@H](n3ccc(N)nc3=O)C[C@@H]2OP(=O)(S)OC[C@H]2O[C@@H](n3cc(C)c(=O)[nH]c3=O)C[C@@H]2OP(=O)(S)OC[C@H]2O[C@@H](n3cnc4c(=O)[nH]c(N)nc43)C[C@@H]2OP(=O)(S)OC[C@H]2O[C@@H](n3cc(C)c(=O)[nH]c3=O)C[C@@H]2O)[C@@H](COP(=O)(S)O[C@H]2C[C@H](n3ccc(N)nc3=O)O[C@@H]2COP(=O)(S)O[C@H]2C[C@H](n3cnc4c(N)ncnc43)O[C@@H]2COP(=O)(S)O[C@H]2C[C@H](n3cnc4c(=O)[nH]c(N)nc43)O[C@@H]2COP(=O)(S)O[C@H]2C[C@H](n3cc(C)c(=O)[nH]c3=O)O[C@@H]2COP(=O)(S)O[C@H]2C[C@H](n3ccc(N)nc3=O)O[C@@H]2COP(=O)(S)O[C@H]2C[C@H](n3cc(C)c(=O)[nH]c3=O)O[C@@H]2COP(=O)(S)O[C@H]2C[C@H](n3cnc4c(N)ncnc43)O[C@@H]2COP(=O)(S)O[C@H]2C[C@H](n3cc(C)c(=O)[nH]c3=O)O[C@@H]2COP(=O)(S)O[C@H]2C[C@H](n3ccc(N)nc3=O)O[C@@H]2CO)O[C@H]1n1cnc2c(=O)[nH]c(N)nc21 (some centres undefined) as the molecule, how does the Activity [1] read?
Answer: inactive

Question: What about the Activity (J774) of the same molecule?
Answer: Active

Question: What about the Activity (Splenocyte [2]) of the same molecule?
Answer: Active

Question: What about the Activity (Splenocyte [3]) of the same molecule?
Answer: Active

Question: What about the Activity (Splenocyte [4]) of the same molecule?
Answer: Active

Question: What about the Activity (Mus musculus [5]) of the same molecule?
Answer: inactive

Question: What about the Activity (Mus musculus [6]) of the same molecule?
Answer: inactive

Question: What about the Activity (Mus musculus [7]) of the same molecule?
Answer: inactive

Question: What about the Activity (Mus musculus [8]) of the same molecule?
Answer: inactive

Question: What about the Activity (Mus musculus [9]) of the same molecule?
Answer: Active

Question: What about the Activity (Mus musculus [10]) of the same molecule?
Answer: Active

Question: What about the inhibition in vivo at 2 mg/kg (Mus musculus [11]) of the same molecule?
Answer: 50%
